# In publication PMC11402776 (The Journal of Biological Chemistry, 2024):
# Read-outs that look alike come from different tables or passages of the source.
# Experiments:
# [1] = target: PKM2; conditions: read-out: dissociation constant with PKM2; cited from earlier work
# [2] = test system: PKM2; conditions: activator of PKM2; cited from earlier work
# [3] = test system: glycolytic pathway (HeLa cell lysate); experiment: Cell-free glycolysis assay using HeLa cell lysate; type: biochemical, Human
# [4] = test system: glycolytic pathway in HeLa cells; experiment: Cellular glycolysis in treated HeLa cells; type: cell-based, Human
# Outline: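 HeLa cells in RPMI-1640 (10% FBS, 37 °C, 5% CO2), with or without an added 5 mM serine for 5 h. In a second arm, cells were serine-deprived overnight and then given fresh medium with or without serine for 5 h. Read-outs: medium glucose and lactate, and HClO4-extracted intracellular glycolytic intermediates, from which Qs and ΔGs were calculated. A cell-free HeLa-lysate glycolysis system was also run with or without 5 mM serine.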
# [5] = target: cell lysate PK (RKO) (Homo sapiens, UniProt P14618); experiment: PK activity assay, RKO cell lysate; type: biochemical
# [6] = target: cell lysate PK (MGC80-3) (Homo sapiens, UniProt P14618); experiment: PK activity assay, MGC80-3 cell lysate; type: biochemical; conditions: MGC80-3 lysate; with AIM
# [7] = target: cell lysate PK (HeLa) (Homo sapiens, UniProt P14618); experiment: PK activity assay, HeLa cell lysate; type: biochemical
# [8] = target: cell lysate PK (SK-HEP-1) (Homo sapiens, UniProt P14618); experiment: PK activity assay, SK-HEP-1 cell lysate; type: biochemical; conditions: read-out: AC50FBP; SK-HEP-1 lysate; Control (without AIM)
# [9] = test system: cell lysate PK; type: biochemical, Human; conditions: regulators at cellular concentrations; Fig. 5A
# Outline: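 Lysates of control and PKM2 knockdown or knockout cells were assayed for PK by the coupled LDH/NADH method at 340 nm, 37 °C, pH 7.4. PEP was set at each line's measured cellular concentration, for example 0.07 mM for control HeLa and 0.21 mM for siPKM2 HeLa. FBP, the amino-acid mix, or both were added at cellular concentrations. Activity without regulators was set to 100%. Three independent experiments in triplicate.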
# [10] = target: cell lysate PK (A549) (Homo sapiens, UniProt P14618); experiment: PK activity assay, A549 cell lysate; type: biochemical
# Sequence of cell lysate PK (A549) (P14618 2-531): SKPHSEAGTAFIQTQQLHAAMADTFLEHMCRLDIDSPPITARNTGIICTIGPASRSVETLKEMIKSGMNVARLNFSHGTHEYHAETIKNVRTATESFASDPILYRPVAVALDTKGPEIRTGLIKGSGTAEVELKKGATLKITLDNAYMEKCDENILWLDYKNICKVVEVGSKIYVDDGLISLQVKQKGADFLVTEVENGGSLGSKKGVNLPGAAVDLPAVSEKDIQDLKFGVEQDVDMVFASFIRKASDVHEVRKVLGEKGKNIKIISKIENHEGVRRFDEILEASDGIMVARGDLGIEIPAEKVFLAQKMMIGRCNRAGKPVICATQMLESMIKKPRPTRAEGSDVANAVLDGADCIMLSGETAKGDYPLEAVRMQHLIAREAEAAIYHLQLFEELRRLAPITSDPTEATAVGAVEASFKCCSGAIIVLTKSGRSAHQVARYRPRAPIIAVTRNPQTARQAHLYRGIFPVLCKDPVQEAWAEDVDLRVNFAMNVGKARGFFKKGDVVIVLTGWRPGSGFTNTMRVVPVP
# Sequence of cell lysate PK (HeLa) (P14618 2-531): as above
# Sequence of cell lysate PK (RKO) (P14618 2-531): as above
# Sequence of cell lysate PK (MGC80-3) (P14618 2-531): as above
# Sequence of cell lysate PK (SK-HEP-1) (P14618 2-531): as above
smiles,measurement,setting,value
N[C@@H](CC(=O)O)C(=O)O [aspartate],Kd,[1],35 ± 7 µM
NC(=O)C[C@H](N)C(=O)O [asparagine],Kd,[1],11 ± 2 µM
Cn1c2cc([S+](C)[O-])sc2c2cnn(Cc3cccc(N)c3)c(=O)c21 (stereo not drawn) [TEPP-46],AC90TEPP-46,[2],[…]
same,effect on glycolytic rate,[4]; 1 μM TEPP-46,no significant effect
O=C(COP(=O)(O)O)[C@@H](O)[C@H](O)[C@H](O)COP(=O)(O)O [FBP],EC50,"[5]; read-out: AC50FBP, Control (without AIM)",0.0672 ± 0.0324 µM
same,EC50,"[5]; read-out: AC50FBP, with AIM",1.07 ± 0.394 µM
same,AC0: concentration of FBP that completely reverses the inhibition of PK by AIM,[6],349.6 ± 31.2 nM
same,ACMaxFBP (minimum concentration for maximal activation),[7]; Control (without AIM),216.4 ± 52.8 nM
same,AC0: concentration of FBP that completely reverses the inhibition of PK by AIM,[7]; with AIM,585.2 ± 99.0 nM
same,ACMaxFBP (minimum concentration for maximal activation),[7]; with AIM,2293.7 ± 503.7 nM
same,Kd,[1],0.174 µM
same,EC50,[8],0.0289 ± 0.021 µM
same,reversal of the inhibition of PK by AIM,[9],completely reversed the inhibition
same,ACMaxFBP (minimum concentration for maximal activation),[10]; Control (without AIM),279.0 ± 143.1 nM
same,EC50,"[10]; read-out: AC50FBP, with AIM",0.682 ± 0.126 µM
same,ACMaxFBP (minimum concentration for maximal activation),[10]; with AIM,1258.9 ± 245.4 nM
"CC(C)[C@H](N)C(=O)O [Valine, valine]",Kd,[1],757 ± 120 µM
N[C@@H](CS)C(=O)O [cysteine],Kd,[1],5.5 µM
"N[C@@H](CO)C(=O)O [Serine, serine]","effect on glycolysis (rate, intermediate concentrations, ΔGs)",[3]; 5 mM serine,did not observe serine exert any significant effect on glycolysis
same,Kd,[1],191 µM
same,reversal of the inhibition of PK by AIM,[9],did not significantly reverse the inhibition
same,glucose consumption and lactate generation with or without serine treatment,[4]; 5 mM serine 5 h,comparable
"N[C@@H](Cc1ccccc1)C(=O)O [Phenylalanine, phenylalanine]",Kd,[1],507 µM
